Data reported in ChEMBL document CHEMBL1137990, “Design and synthesis of novel indole beta-diketo acid derivatives as HIV-1 integrase inhibitors” (J Med Chem, 2004).

What was measured:
[1] = biological target: Human immunodeficiency virus type 1 integrase (Human immunodeficiency virus 1) (UniProt Q7ZJM1); assay: Selectivity index against HIV-1 integrase
[2] = biological target: T1, Human immunodeficiency virus type 1 integrase (Human immunodeficiency virus 1, UniProt Q7ZJM1); assay: Inhibitory concentration against HIV-1 integrase mediated 3' processing reaction
In short: (§1)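 Wild-type IN at 200 nM final, preincubated with inhibitor for 30 min at 30 °C in buffer of 50 mM NaCl, 1 mM HEPES pH 7.5, 50 µM EDTA, 50 µM DTT, 10% glycerol, 7.5 mM MnCl₂, 0.1 mg/mL BSA, 10 mM 2-mercaptoethanol, 10% DMSO, 25 mM MOPS pH 7.2. Then 20 nM 5′-³²P-labeled linear oligonucleotide substrate added, 1 h more; quenched with formamide/EDTA loading dye; products resolved on gel.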

[3] = system: Human immunodeficiency virus 1; assay: Effective concentration required for the inhibition of HIV-1 cytopathic effect; format: functional, organism-based
In short: (§2)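 CEM-SS human T cells at 5 × 10³ cells/well infected with HIV-1 RF (MOI 0.3). Serial compound dilutions added at once; cultured 6 days at 37 °C, 5% CO₂. Viability read by XTT (0.2 mg/mL, 4 h) absorbance at 450 nm. AZT and dextran sulfate run as controls. Toxicity measured on the same plate in uninfected CEM-SS cells.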

[4] = biological target: T1, Human immunodeficiency virus type 1 integrase; assay: Inhibitory concentration against HIV-1 integrase mediated strand transfer reaction; in short: as §1
CEM-SS = assay: Cytotoxic concentration against HIV-1 was evaluated in human T-cell line CEM-SS; format: functional; in short: as §2
[5] = Therapeutic index is the ratio of CC50 to that of EC50; settings: human; read-out: Therapeutic index
In short: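 CC50/EC50 ratio, both values from the same plate. CEM-SS cells were infected with HIV-1 RF (MOI 0.3) or left uninfected, with serial compound dilutions. Cultures ran 6 days at 37 °C. Viability was read by XTT absorbance at 450 nm.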

T1 sequence (Q7ZJM1 whole entry): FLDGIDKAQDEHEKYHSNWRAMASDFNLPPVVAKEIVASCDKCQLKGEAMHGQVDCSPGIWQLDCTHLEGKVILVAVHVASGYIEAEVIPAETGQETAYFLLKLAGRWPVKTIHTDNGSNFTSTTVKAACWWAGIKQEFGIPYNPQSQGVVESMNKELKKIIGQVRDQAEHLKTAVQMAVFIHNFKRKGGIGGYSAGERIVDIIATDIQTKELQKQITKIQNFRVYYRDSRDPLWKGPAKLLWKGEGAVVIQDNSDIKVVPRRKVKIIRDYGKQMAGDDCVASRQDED
Chain of Human immunodeficiency virus type 1 integrase (Human immunodeficiency virus 1) (Q7ZJM1 as listed by the source): as the sequence (Q7ZJM1 whole entry) above

## COC(=O)C(=O)CC(=O)c1cn(C)c2cc3c(cc12)OCO3
[1]
  Selectivity index: > 1.6
[2]
  IC50: > 100 µM
[3]
  EC50: > 31 µM
[4]
  IC50: 60 µM
CEM-SS
  CC50: 31 µM

## COC(=O)C(=O)CC(=O)c1cc2ccccc2n1C
[1]
  Selectivity index: 2
[2]
  IC50: 100 µM
[3]
  EC50: > 106 µM
[4]
  IC50: 45 µM
CEM-SS
  CC50: 106 µM

## COC(=O)C(=O)CC(=O)c1cc2cc3c(cc2n1Cc1ccccc1)OCO3
[1]
  Selectivity index: 7
[2]
  IC50: 100 µM
[3]
  EC50: > 1.1 µM
[4]
  IC50: 14 µM
CEM-SS
  CC50: 1.1 µM

## CCn1c(C(=O)CC(=O)C(=O)OC)cc2cc3c(cc21)OCO3
[1]
  Selectivity index: 1.3
[2]
  IC50: 85 µM
[3]
  EC50: > 75 µM
[4]
  IC50: 65 µM
CEM-SS
  CC50: 75 µM

## CCn1c(C(=O)CC(=O)C(=O)OC)cc2ccccc21
[3]
  EC50: > 60 µM
CEM-SS
  CC50: 60 µM

## O=C(O)C(=O)/C=C(\O)c1cn(Cc2ccccc2)c2ccccc12
[1]
  Selectivity index: 12
[2]
  IC50: 12 µM
[4]
  IC50: 1 µM

## CCn1c(/C(O)=C/C(=O)C(=O)O)cc2ccccc21
[1]
  Selectivity index: 10
[2]
  IC50: 16 µM
[3]
  EC50: > 110 µM
[4]
  IC50: 1.6 µM
CEM-SS
  CC50: 110 µM

## COC(=O)C(=O)CC(=O)c1cc2cc3c(cc2n1C)OCO3
[1]
  Selectivity index: 2
[2]
  IC50: 100 µM
[3]
  EC50: > 200 µM
[4]
  IC50: 50 µM
CEM-SS
  CC50: > 200 µM

## CCn1c(/C(O)=C/C(=O)C(=O)O)cc2cc3c(cc21)OCO3
[1]
  Selectivity index: 11
[2]
  IC50: 55 µM
[3]
  EC50: > 57 µM
[4]
  IC50: 5 µM
CEM-SS
  CC50: 57 µM

## CCn1cc(/C(O)=C/C(=O)C(=O)O)c2ccccc21
[1]
  Selectivity index: 31
[2]
  IC50: 93 µM
[5]
  selectivity ratio: 12
[3]
  EC50: 9 µM
[4]
  IC50: 3 µM
CEM-SS
  CC50: 108 µM

## CCn1cc(C(=O)CC(=O)C(=O)OC)c2ccccc21
[1]
  Selectivity index: > 3.8
[2]
  IC50: > 100 µM
[5]
  selectivity ratio: > 10.5
[3]
  EC50: 19 µM
[4]
  IC50: 26 µM
CEM-SS
  CC50: > 200 µM

## Cn1cc(/C(O)=C/C(=O)C(=O)O)c2ccccc21
[1]
  Selectivity index: 50
[2]
  IC50: 100 µM
[5]
  selectivity ratio: > 5.4
[3]
  EC50: 37 µM
[4]
  IC50: 2 µM
CEM-SS
  CC50: > 200 µM

## CCn1cc(/C(O)=C/C(=O)C(=O)O)c2cc3c(cc21)OCO3
[1]
  Selectivity index: 15
[2]
  IC50: 45 µM
[5]
  selectivity ratio: > 1.6
[3]
  EC50: 123 µM
[4]
  IC50: 3 µM
CEM-SS
  CC50: > 200 µM

## Cn1c(/C(O)=C/C(=O)C(=O)O)cc2ccccc21
[1]
  Selectivity index: 8
[2]
  IC50: 50 µM
[3]
  EC50: > 81 µM
[4]
  IC50: 6 µM
CEM-SS
  CC50: 81 µM

## O=C(O)C(=O)/C=C(\O)c1cc2ccccc2n1Cc1ccccc1
[1]
  Selectivity index: 20
[2]
  IC50: 20 µM
[4]
  IC50: 1 µM

## Cn1cc(/C(O)=C/C(=O)C(=O)O)c2cc3c(cc21)OCO3
[1]
  Selectivity index: 33
[2]
  IC50: 100 µM
[3]
  EC50: > 108 µM
[4]
  IC50: 3 µM
CEM-SS
  CC50: 108 µM

## O=C(O)C(=O)/C=C(\O)c1cc2cc3c(cc2n1Cc1ccccc1)OCO3
[1]
  Selectivity index: 17
[2]
  IC50: 35 µM
[3]
  EC50: > 3.8 µM
[4]
  IC50: 2 µM
CEM-SS
  CC50: 3.8 µM

## Cn1c(/C(O)=C/C(=O)C(=O)O)cc2cc3c(cc21)OCO3
[1]
  Selectivity index: 5
[2]
  IC50: 11 µM
[3]
  EC50: > 200 µM
[4]
  IC50: 2 µM
CEM-SS
  CC50: > 200 µM
